Published values of several laboratories.
Compare with care: the assays were run in different laboratories. Values after ≈ are worked out from the molar mass of the structure shown.

SMILES	organism	assay	system	conditions	endpoint	value
O=C(O)c1cn(C2CC2)c2cc(N3CCNCC3)c(F)cc2c1=O	Bacillus subtilis	microbial killing, broth dilution			MBC	0.5 mg/L (≈ 1.51 µM)
CCOC(=O)c1nc2ccccc2c(=O)n1Cc1cn(-c2ccc(C)cc2)nn1	Nakaseomyces glabratus	microbial growth, broth dilution	ATCC90030	24 h	IC50	8.4 mg/L
C#CCCCCCCCCC=CCC(O)CC(O)CO (stereo not shown)	Cryptococcus neoformans	microbial growth, broth dilution	ATCC90113		IC50	> 8 mg/L
CCOC(=O)C=c1[nH]c(=O)c(=Cc2cn(-c3ccccc3)nc2-c2ccccc2)s1	Bacillus subtilis	microbial growth, well diffusion		100000 µg/mL	inhibition zone	14 mm
C[C@@H]1[C@H](O)[C@@H](C)/C=C/C=C/C=C/C=C/C=C/C=C/C=C/[C@H](O[C@@H]2O[C@H](C)[C@@H](O)[C@H](N)[C@@H]2O)C[C@@H]2O[C@](O)(C[C@@H](O)C[C@@H](O)[C@H](O)CC[C@@H](O)C[C@@H](O)CC(=O)O[C@H]1C)C[C@H](O)[C@H]2C(=O)O	Nakaseomyces glabratus	microbial killing	ATCC90030		MFC	1.35 µM (≈ 1.25 µg/mL)
Cc1c(NN=C2SC(C(C#N)=Cc3ccc(Cl)cc3)=NC2=O)c(=O)n(-c2ccccc2)n1C	Bacillus subtilis	microbial growth, well diffusion		100000 µg/mL	inhibition zone	17 mm
C[C@@H]1[C@H](O)[C@@H](C)/C=C/C=C/C=C/C=C/C=C/C=C/C=C/[C@H](O[C@@H]2O[C@H](C)[C@@H](O)[C@H](N)[C@@H]2O)C[C@@H]2O[C@](O)(C[C@@H](O)C[C@@H](O)[C@H](O)CC[C@@H](O)C[C@@H](O)CC(=O)O[C@H]1C)C[C@H](O)[C@H]2C(=O)O	Cryptococcus neoformans	microbial growth	ATCC90113		IC50	0.75 mg/L
COc1cccc(-n2cc(Cn3c(C(=O)O)nc4ccccc4c3=O)nn2)c1	Nakaseomyces glabratus	microbial growth, broth dilution	ATCC90030	24 h	IC50	453 mg/L
N#CC(=Cc1cn(-c2ccccc2)nc1-c1ccccc1)C1=NC(=O)CS1	Bacillus subtilis	microbial growth, well diffusion		100000 µg/mL	inhibition zone	29 mm
O=C(O)c1nc2ccccc2c(=O)n1Cc1cn(-c2cccc(Cl)c2)nn1	Nakaseomyces glabratus	microbial growth, broth dilution	ATCC90030	24 h	IC50	278 mg/L
C[C@@H]1[C@H](O)[C@@H](C)/C=C/C=C/C=C/C=C/C=C/C=C/C=C/[C@H](O[C@@H]2O[C@H](C)[C@@H](O)[C@H](N)[C@@H]2O)C[C@@H]2O[C@](O)(C[C@@H](O)C[C@@H](O)[C@H](O)CC[C@@H](O)C[C@@H](O)CC(=O)O[C@H]1C)C[C@H](O)[C@H]2C(=O)O	Cryptococcus neoformans	microbial growth, broth dilution	ATCC90113		IC50	0.69 mg/L
Cc1ccc(-n2cc(Cn3c(C(=O)O)nc4ccccc4c3=O)nn2)cc1	Nakaseomyces glabratus	microbial growth, broth dilution	ATCC90030	24 h	IC50	288 mg/L
O=C(O)CN1C(=O)/C(=C/c2ccc(-c3ccc(N(c4ccccc4)c4ccccc4)cc3)c3ccccc23)SC1=S	Bacillus subtilis	microbial killing, broth dilution	ATCC6633		MBC	1000 mg/L (≈ 1750 µM)
O=C(O)c1nc2ccccc2c(=O)n1Cc1cn(-c2ccc(F)cc2)nn1	Nakaseomyces glabratus	microbial growth, broth dilution	ATCC90030	24 h	IC50	422 mg/L
CCCCCCC/C=C/C(=O)N1C(=O)/C(=C(\O)c2ccc(F)cc2)C(=O)C1CC(C)C (stereo not shown)	Proteus vulgaris	microbial growth	ATCC33420		MIC	> 200 mg/L
O=C1NC(=S)S/C1=C\c1ccc(-c2ccc(N(c3ccccc3)c3ccccc3)cc2)c2ccccc12	Bacillus subtilis	microbial killing, broth dilution	ATCC6633		MBC	> 1000 mg/L
CCOC(=O)c1nc2ccccc2c(=O)n1Cc1cn(-c2ccc([N+](=O)[O-])cc2)nn1	Nakaseomyces glabratus	microbial growth, broth dilution	ATCC90030	24 h	IC50	316 mg/L
Cc1c(NN=C2SC(CC#N)=NC2=O)c(=O)n(-c2ccccc2)n1C	Bacillus subtilis	microbial growth, well diffusion		100000 µg/mL	inhibition zone	14 mm
C[C@@H](c1ncncc1F)[C@](O)(Cn1cncn1)c1ccc(F)cc1F	Acanthamoeba polyphaga	parasite growth, resazurin		7 days	IC50	55.3 µM
CCOC(=O)c1nc2ccccc2c(=O)n1Cc1cn(-c2ccc(C(=O)O)cc2)nn1	Nakaseomyces glabratus	microbial growth, broth dilution	ATCC90030	24 h	IC50	87.7 mg/L
CCCCCCC/C=C/C(=O)N1C(=O)/C(=C(/C)O)C(=O)C1CO (stereo not shown)	Proteus vulgaris	microbial growth	ATCC33420		MIC	> 200 mg/L
N=C(NCCCCCCNC(=N)NC(=N)Nc1ccc(Cl)cc1)NC(=N)Nc1ccc(Cl)cc1	Acanthamoeba polyphaga	parasite growth, resazurin		96 h	IC50	9.41 µM
